These results are taken from PMC3561458 (Investigational new drugs, 2011).

Assay [1] relates to advanced/metastatic solid tumors. Kind of assay: Antitumor activity. It is filed as in vivo, human. An outline of the steps:
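Adults (≥18 y) with relapsed or refractory solid tumours and no standard therapy, ECOG 0–1, take the test compound as capsules orally once daily for 7 consecutive days in 2-week cycles (S1). Patients stay on study until progression, refusal or unacceptable toxicity. Disease is assessed by RECIST every 8 weeks and at study discontinuation.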

Assay [2] deals with CDK5. To be noted: cited from earlier work.
Assay [3] relates to CDK1. To be noted: cited from earlier work.
The test system of assay [4] is CDK2. The following applies: cited from earlier work.

As to `CNC(=O)c1nn(C)c2c1C(C)(C)Cc1cnc(Nc3ccc(N4CCN(C)CC4)cc3)nc1-2` [PHA-848125AC, N,1,4,4-tetramethyl-8-{[4-(4-methylpiperazin-1-yl)phenyl]amino}-4,5-dihydro-1H-pyrazolo [4,3-h]quinazoline-3-carboxamide], the duration of stabilization was 55.6 weeks in assay [1] (CRC patient, 150 mg/day, S1); 24.6 weeks in assay [1] (NSCLC patient, 200 mg/day, S1); 29.1 weeks in assay [1] (carcinoid patient, 180 mg/day, S2); 39.3 weeks in assay [1] (pancreatic adenocarcinoma patient, 180 mg/day, S2). The objective response result in assay [1] (S1) is given as “No objective response”. Besides, the “patients discontinued for lack of efficacy” value in assay [1] (S1 N=22) was found to be 81.8%; in assay [1] (S2 N=15), 86.7%. Besides, the “inhibitory activity towards CDK5” value in assay [2] is given as “inhibitory activity”. Also, in assay [3], the “inhibitory activity towards CDK1” value is “inhibitory activity”. For the same molecule, the “inhibitory activity towards CDK2” value in assay [4] is listed as “inhibitory activity”.
